Measurements from different studies.
FLT3 D835Y: Receptor-type tyrosine-protein kinase FLT3 (FLT3, Homo sapiens, UniProt P36888, D835Y)
FLT3: Receptor-type tyrosine-protein kinase FLT3 (FLT3, Homo sapiens, UniProt P36888)

COc1cc2ncnc(Nc3ccc(Oc4ccccc4)cc3C)c2cc1OC
inhibition (FLT3 D835Y; enzyme activity, inhibitor; 1 µM): 17%

COc1cc(-c2cc(-c3ccc(N4CCNCC4)cc3)cnc2N)cc(OC)c1OC
inhibition (FLT3 D835Y; enzyme activity, inhibitor; 1 µM): 2%

Cn1cncc1C1=CN(c2ncnc3[nH]cnc23)CCS1
inhibition (FLT3; enzyme activity, inhibitor, radiometric; 2 µM): 88.1%

COc1cc2nccc(Oc3ccc(NC(=O)c4c5n(n(-c6ccc(F)cc6)c4=O)CCCC5)cc3)c2cc1OC
inhibition (FLT3; enzyme activity, inhibitor; 0.1 µM): 49%

CNc1cccc2cc(C(=O)Nc3ccc(C(=O)O)cc3)c(=O)[nH]c12
inhibition (FLT3 D835Y; enzyme activity, inhibitor; 10 µM): 0.73%

CCCS(=O)(=O)Nc1ccc(F)c(C(=O)c2c[nH]c3ncc(-c4ccc(Cl)cc4)cc23)c1F
inhibition (FLT3; enzyme activity, inhibitor; 1 µM): < 20%

Cn1cnc(Br)c1C1=CN(c2ncnc3[nH]cnc23)CCS1
inhibition (FLT3; enzyme activity, inhibitor, radiometric; 2 µM): 80.5%

COc1cccc(Nc2cccc(-c3cnc4cc(-c5cnn(C)c5)ccn34)n2)c1
inhibition (FLT3; cell-free assay, competition with immobilised ligand; 8.4 nM): > 65%

COc1cc2ncnc(Nc3ccc(Oc4ccccc4)c(C)c3C)c2cc1OC
inhibition (FLT3; enzyme activity, inhibitor; 1 µM): 15%

CN1CC(Oc2cnc(C#N)cc2-c2ccn3nc(NC(=O)C4CC4)cc3c2)C1
inhibition (FLT3; enzyme activity, inhibitor; 1 µM): 0%

O=C(CSc1nc2nccnc2c(=O)n1CCc1ccccc1)Nc1nccs1
inhibition (FLT3; enzyme activity, inhibitor; 10 µM): 13%

CN(C)C1CCN(CC#Cc2nn(C3CCCC3)c3nc(NCc4ccccc4)ncc23)C1 (stereo not drawn)
inhibition (FLT3; enzyme activity, inhibitor, FRET; 0.1 µM): 13%
